Data as given in PubChem BioAssay AID588754 (Broad Institute, 2011).
Activity calls are given as the source filed them.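 Rule for the calls: active = fitted curve shows reduced dye-labelled HDL uptake, half-maximal concentration at most ten times top dose; inconclusive = flat curve with 30 to 70% inhibition, or unreliable fit; inactive = the rest.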

Target: Scavenger receptor class B member 1 (Mus musculus) (UniProt Q61009)
Test: SR-BI-mediated DiI-HDL uptake inhibitors, dose response, ldlA[mSR-BI] CHO cells, powder samples, set 5 (AID 588754)
Details: DiI-HDL uptake fluorescence, 3 h
How it was run: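 Detection: bottom-read DiI fluorescence after washing, ex 550/em 595 nm; Assay system: LDL receptor-deficient CHO ldlA cells overexpressing murine SR-BI; Medium: Ham's F12 with fatty acid-free BSA and HEPES; Schedule: 3 h exposure to compound plus DiI-HDL at 37 °C; Also added: DiI-labeled HDL at 10 µg/mL final.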

Chain of Scavenger receptor class B member 1 (Mus musculus) (Q61009 whole entry, looked up): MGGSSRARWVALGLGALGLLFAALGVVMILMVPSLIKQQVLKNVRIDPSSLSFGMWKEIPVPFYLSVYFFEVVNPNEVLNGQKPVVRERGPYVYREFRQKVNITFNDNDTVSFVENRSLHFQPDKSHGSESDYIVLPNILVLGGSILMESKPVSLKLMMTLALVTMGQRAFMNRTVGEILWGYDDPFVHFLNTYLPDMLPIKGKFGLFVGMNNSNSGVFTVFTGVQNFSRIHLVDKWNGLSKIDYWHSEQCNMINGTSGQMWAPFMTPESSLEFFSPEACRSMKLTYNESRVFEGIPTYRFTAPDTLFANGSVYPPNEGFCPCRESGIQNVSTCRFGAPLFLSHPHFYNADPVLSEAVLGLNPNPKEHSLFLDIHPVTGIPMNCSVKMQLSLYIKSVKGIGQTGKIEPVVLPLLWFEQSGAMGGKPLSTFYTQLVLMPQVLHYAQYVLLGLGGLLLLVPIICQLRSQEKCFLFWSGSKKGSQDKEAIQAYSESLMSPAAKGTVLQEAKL

Row | AC50 [nM] | activity change, negative = inhibition (at 35 µM (top of the series)) | SMILES
1 | 60.2 | – | O=C(CN(C(=O)Cn1nnc(-c2ccc3c(c2)OCO3)n1)C1CCCCC1)NC1CCCC1
2 | 36.5 | – | COc1ccc(-c2nnn(CC(=O)N(CC(=O)NC3CCCC3)C3CCCCC3)n2)cc1OC
3 | 2270 | – | C[C@@H](C(=O)NC1CCCC1)N(C(=O)Cn1nnc(-c2ccc3c(c2)OCO3)n1)C1CCCCC1
4 | 21.1 | – | O=C(Nc1nc(-c2ccc3c(c2)CCN3)cs1)c1ccco1
5 | 18.9 | – | C[C@H](C(=O)NC1CCCC1)N(C(=O)Cn1nnc(-c2ccc3c(c2)OCO3)n1)C1CCCCC1
6 | 148 | – | COc1ccc(-c2nc(CC(=O)N(C3CCCCC3)C(C)C(=O)NC3CCCC3)co2)cc1OC (stereo not drawn)
7 | 10.3 | – | CCC(=O)N1CC(C)(C)c2cc(-c3csc(NC(=O)c4cc(OC)cc(OC)c4)n3)ccc21
8 | 3620 | – | Cc1ccc2oc(-c3cccc(NC(=O)c4cc(-n5cnnc5)ccc4Cl)c3)nc2c1
9 | 2.28 | – | CCNC(=O)N1CCc2cc(-c3csc(NC(=O)c4cc(OC)cc(OC)c4)n3)ccc21
10 | 207 | – | COc1cc(OC)cc(C(=O)Nc2nc(-c3ccc4c(c3)CCN4C(C)=O)cs2)c1
11 | 25.8 | – | CCC(=O)N1CCc2cc(-c3csc(NC(=O)c4ccc(F)c(OC)c4)n3)ccc21
12 | 2.76 | – | CCC(=O)N1CCc2cc(-c3csc(NC(=O)c4cc(OC)c(OC)c(OC)c4)n3)ccc21
13 | 26 | – | CC(=O)N1CCc2cc(-c3nc(NC(=O)c4cccc(OC(F)(F)F)c4)sc3C)ccc21
14 | 89.3 | – | CCC(=O)n1ccc2cc(-c3csc(NC(=O)c4cc(OC)cc(OC)c4)n3)ccc21
15 | 42.6 | – | CCC(=O)N1CCc2cc(-c3csc(NC(=O)c4cc(OC)cc(OC)c4)n3)ccc21
16 | 5.98 | – | C[C@@H]1CN([C@H](C)CO)C(=O)c2cc(NC(=O)Cc3cn(C)c4ccccc34)ccc2O[C@H]1CN(C)S(=O)(=O)c1ccc(Cl)cc1
17 | – | inactive | COc1c(NC(=O)C(=O)c2ccc(OCCN3CCOCC3)c3ccccc23)cc(C(C)(C)C)cc1NS(C)(=O)=O

Row | AC50 [nM] | activity change, negative = inhibition (at 35 µM (top of the series)) | SMILES
18 | 2.81 | – | COCC(=O)N1CCc2cc(-c3csc(NC(=O)c4cc(OC)cc(OC)c4)n3)ccc21
19 | 19.5 | – | COc1cc(OC)cc(C(=O)Nc2nc(-c3ccc4c(c3)CCN4C(=O)CN(C)C)cs2)c1
20 | 65.2 | – | COc1ccc(-c2nnn(CC(=O)N(C3CCCCC3)C(C)C(=O)NC3CCCC3)n2)cc1OC (stereo not drawn)
21 | 49.9 | – | CC(C(=O)NC1CCCC1)N(C(=O)Cn1nnc(-c2ccc3c(c2)OCO3)n1)C1CCCCC1 (stereo not drawn)
22 | 16.6 | – | CCCCCCC1CCC/C1=N\NC(N)=S (stereo not drawn)
23 | 1610 | – | COc1ccc(-c2nnn(CC(=O)N(CC(=O)N(C)C3CCCC3)C3CCCCC3)n2)cc1OC
24 | 372 | – | CCC(=O)N1CCc2cc(-c3csc(NCc4cc(OC)cc(OC)c4)n3)ccc21
25 | 35 | – | CCC(=O)N1CCc2cc(-c3csc(NC(=O)c4cccc(OC)c4)n3)ccc21
26 | 20.3 | – | CCC(=O)N1CC(C)(C)c2cc(-c3csc(NC(=O)c4ccco4)n3)ccc21
27 | 266 | – | CCC(=O)N1CCc2cc(-c3csc(NC(=O)c4cccc(OC(F)(F)F)c4)n3)ccc21
28 | 39 | – | COC(=O)N1CCc2cc(-c3csc(NC(=O)c4cc(OC)cc(OC)c4)n3)ccc21
29 | 256 | – | CCC(=O)N1CCc2cc(-c3csc(NC(=O)c4cc5ccccc5o4)n3)ccc21
30 | 110 | – | CCC(=O)Nc1ccc(-c2csc(NC(=O)c3cccc(OC)c3)n2)cc1
31 | 29.4 | – | COc1ccc(-c2cc(CC(=O)N(C3CCCCC3)C(C)C(=O)NC3CCCC3)no2)cc1OC (stereo not drawn)
32 | 9200 | – | COc1ccc(-c2nnn(CC(=O)N(CC(=O)N3CCCCC3)C3CCCCC3)n2)cc1OC
33 | 0.909 | – | COc1cc(OC)cc(C(=O)Nc2nc(-c3ccc4c(c3)CCN4C(=O)OC(C)(C)C)cs2)c1
